Key:
Format in all cases: functional
Rattus norvegicus [1] = species on record: Rattus norvegicus; assay: Hypolipidemic effects(liver weight) in male rats
Outline: (§1)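 Male rats, 10 per group, fed 7 days on chow with 10% fat (5.5% added peanut oil), 1.5% cholesterol and 0.1% cholic acid. Oral gavage on days 4-7 in 4% acacia, usually 50 mg/kg daily. Fasted overnight, killed day 8, atrial blood into EDTA. Plasma cholesterol, TG and HDL cholesterol (after MnCl2/heparin precipitation) by Autoanalyzer. % change vs controls, Student's t test.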

Rattus norvegicus [2] = assay: Hypolipidemic effects (low-density lipoprotein (LDL) cholesterol) in male rats;Compound was screening orally at 50 mg/Kg; outline: as §1
Rattus norvegicus [3] = assay: Hypolipidemic effects (high-density lipoprotein (HDL) cholesterol) in male rats;Compound was screening orally at 50 mg/Kg; outline: as §1
Rattus norvegicus [4] = species on record: Rattus norvegicus; assay: Hypolipidemic effects(plasma TG) in male rats; outline: as §1
Rattus norvegicus [5] = species on record: Rattus norvegicus; assay: Hypolipidemic effects(plasma cholesterol) in male rats; outline: as §1
Rattus norvegicus [6] = assay: Hypolipidemic effects (high-density lipoprotein (HDL) cholesterol) in male rats; Compound was screening orally at 50 mg/Kg; outline: as §1
Rattus norvegicus [7] = species on record: Rattus norvegicus; assay: Hypolipidemic effects (low-density lipoprotein (LDL) cholesterol) in male rats; outline: as §1
Rattus norvegicus [8] = assay: Hypolipidemic effects (Low-density lipoprotein (LDL) cholesterol) in male rats at 12.50 mg/kg; conditions: dose 12.5 mg/kg
Outline: (§2)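 Head-to-head oral dosing at 12.5, 25 and 50 mg/kg daily […] in male rats kept on a high lipid diet, alongside gemfibrozil reference. Plasma lipid fractions and liver weight expressed as % change vs controls.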

Rattus norvegicus [9] = assay: Hypolipidemic effects as the ratio of (HDL/LDL) in male rats at dose 50 mg/kg.
Outline: (§3)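 Male rats on a high lipid diet, dosed orally […] at 12.5, 25 or 50 mg/kg, with gemfibrozil reference. HDL/LDL (VLDL included) ratio from densitometry of polyacrylamide gel electrophoresis patterns of plasma. Expressed as % change vs controls.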

Rattus norvegicus [10] = assay: Hypolipidemic effects(plasma TG) in male rats at 12.50 mg/kg; conditions: dose 12.5 mg/kg; outline: as §2
Rattus norvegicus [11] = assay: Hypolipidemic effects(plasma cholesterol) in male rats at 12.50 mg/kg; conditions: dose 12.5 mg/kg; outline: as §2
Rattus norvegicus [12] = assay: Hypolipidemic effects as the ratio of (HDL/LDL) in male rats at dose 25 mg/kg.; outline: as §3
Rattus norvegicus [13] = assay: Hypolipidemic effects (Low-density lipoprotein (LDL) cholesterol) in male rats at 25 mg/kg; outline: as §2
Rattus norvegicus [14] = assay: Hypolipidemic effects (high-density lipoprotein (HDL) cholesterol) in male rats at 12.50 mg/kg; conditions: dose 12.5 mg/kg; outline: as §2
Rattus norvegicus [15] = assay: Hypolipidemic effects(plasma cholesterol) in male rats at 25 mg/kg; outline: as §2
Rattus norvegicus [16] = assay: Hypolipidemic effects(liver weight) in male rats at 25 mg/kg; outline: as §2
Rattus norvegicus [17] = assay: Hypolipidemic effects(plasma TG) in male rats;Compound was screening orally at 50 mg/Kg; outline: as §1
Rattus norvegicus [18] = assay: Hypolipidemic effects(plasma TG) in male rats at 25 mg/kg; outline: as §2
Rattus norvegicus [19] = assay: Hypolipidemic effects as the ratio of (HDL/LDL) in male rats at dose 12.5 mg/kg.; outline: as §3
Rattus norvegicus [20] = assay: Hypolipidemic effects(liver weight) in male rats at 12.50 mg/kg; conditions: dose 12.5 mg/kg; outline: as §2
Rattus norvegicus [21] = assay: Hypolipidemic effects(plasma cholesterol) in male rats;Compound was screening orally at 50 mg/Kg; outline: as §1
Rattus norvegicus [22] = assay: Hypolipidemic effects (high-density lipoprotein (HDL) cholesterol) in male rats at 25 mg/kg; outline: as §2
Rattus norvegicus [23] = assay: Hypolipidemic effects(plasma cholesterol) in male rats at 50 mg/kg; outline: as §2
Rattus norvegicus [24] = assay: Hypolipidemic effects(plasma TG) in male rats at 50 mg/kg; outline: as §2
Rattus norvegicus [25] = assay: Hypolipidemic effects(liver weight) in male rats at 50 mg/kg; outline: as §2
Rattus norvegicus [26] = assay: Hypolipidemic effects (high-density lipoprotein (HDL) cholesterol) in male rats at 50 mg/kg; Compound was screening orally at 50 mg/Kg; outline: as §1
Rattus norvegicus [27] = assay: Hypolipidemic effects (Low-density lipoprotein (LDL) cholesterol) in male rats at 50 mg/kg; Compound was screening orally at 50 mg/Kg; outline: as §1

## O=C(O)C1(CCCCOc2ccc(OCCCCC3(C(=O)O)CCC3)cc2)CCC1
Rattus norvegicus [1]
  Change: 0%
Rattus norvegicus [2]
  Change: -32%
Rattus norvegicus [3]
  Change: 55%
Rattus norvegicus [4]
  Change: 0%
Rattus norvegicus [5]
  Change: -23%

## COC(=O)C(C)(C)CCCOc1ccc(C=N/N=C(/N)S)c(OCCCC(C)(C)C(=O)OC)c1
Rattus norvegicus [6]
  Change: 280%
Rattus norvegicus [1]
  Change: 38%
Rattus norvegicus [2]
  Change: -83%
Rattus norvegicus [4]
  Change: -50%
Rattus norvegicus [5]
  Change: -60%

## CCCC(O)c1cc(OCCCC(C)(C)C(=O)O)ccc1OCCCC(C)(C)C(=O)O (stereo unspecified)
Rattus norvegicus [6]
  Change: 1292%
Rattus norvegicus [1]
  Change: 37%
Rattus norvegicus [2]
  Change: -45%
Rattus norvegicus [4]
  Change: 0%
Rattus norvegicus [5]
  Change: 61%

## COC(=O)C(C)(C)CCCOc1cccc(OC)c1OCCCC(C)(C)C(=O)OC
Rattus norvegicus [1]
  Change: 0%
Rattus norvegicus [3]
  Change: 0%
Rattus norvegicus [4]
  Change: 0%
Rattus norvegicus [7]
  Change: 0%
Rattus norvegicus [5]
  Change: 0%

## CC(C)(CCCOc1ccc(SCCCC(C)(C)C(=O)O)cc1)C(=O)O
Rattus norvegicus [8]
  Change: -25%
Rattus norvegicus [9]
  Change: 785%
Rattus norvegicus [10]
  Change: 0%
Rattus norvegicus [6]
  Change: 628%
Rattus norvegicus [1]
  Change: 18%
Rattus norvegicus [11]
  Change: -19%
Rattus norvegicus [12]
  Change: 302%
Rattus norvegicus [13]
  Change: -40%
Rattus norvegicus [14]
  Change: 74%
Rattus norvegicus [15]
  Change: -22%
Rattus norvegicus [16]
  Change: 6%
Rattus norvegicus [17]
  Change: -40%
Rattus norvegicus [18]
  Change: 37%
Rattus norvegicus [7]
  Change: -51%
Rattus norvegicus [19]
  Change: 101%
Rattus norvegicus [20]
  Change: 0%
Rattus norvegicus [21]
  Change: -44%
Rattus norvegicus [22]
  Change: 232%

## COC(=O)C(C)(C)CCCOc1ccc(OCCCC(C)(C)C(=O)OC)c(F)c1
Rattus norvegicus [1]
  Change: 41%
Rattus norvegicus [2]
  Change: -65%
Rattus norvegicus [3]
  Change: 347%
Rattus norvegicus [4]
  Change: 0%
Rattus norvegicus [5]
  Change: -30%

## CC(C)(Oc1cccc(OC(C)(C)C(=O)O)c1)C(=O)O
Rattus norvegicus [6]
  Change: 0%
Rattus norvegicus [1]
  Change: 0%
Rattus norvegicus [2]
  Change: 0%
Rattus norvegicus [4]
  Change: 0%
Rattus norvegicus [5]
  Change: 0%

## COC(=O)C(C)(C)CCCOc1ccc(OCCCC(C)(C)C(=O)OC)c(C(=O)c2ccccc2)c1
Rattus norvegicus [1]
  Change: 11%
Rattus norvegicus [2]
  Change: -42%
Rattus norvegicus [3]
  Change: 421%
Rattus norvegicus [4]
  Change: 43%
Rattus norvegicus [5]
  Change: 0%

## COC(=O)C(C)(C)CCCOc1ccc(OCCCC(C)(C)C(=O)OC)c(C)c1
Rattus norvegicus [8]
  Change: -54%
Rattus norvegicus [9]
  Change: 1009%
Rattus norvegicus [10]
  Change: 0%
Rattus norvegicus [23]
  Change: -37%
Rattus norvegicus [24]
  Change: 62%
Rattus norvegicus [11]
  Change: -43%
Rattus norvegicus [12]
  Change: 452%
Rattus norvegicus [13]
  Change: -65%
Rattus norvegicus [14]
  Change: 102%
Rattus norvegicus [25]
  Change: 38%
Rattus norvegicus [26]
  Change: 743%
Rattus norvegicus [15]
  Change: -41%
Rattus norvegicus [16]
  Change: 25%
Rattus norvegicus [18]
  Change: 0%
Rattus norvegicus [19]
  Change: 142%
Rattus norvegicus [20]
  Change: 13%
Rattus norvegicus [27]
  Change: -71%
Rattus norvegicus [22]
  Change: 269%

Source: ChEMBL document CHEMBL1122242, “Phenylenebis(oxy)bis[2,2-dimethylpentanoic acid]s: agents that elevate high-density lipoproteins” (1983)
